Reference: ChEMBL document CHEMBL3856197 (Eur J Med Chem, 2016)
Active and inactive are the calls of the source. No cut-off for these calls is given here.

Assays:
[1] = species: Mus musculus; assay: Cytotoxicity against BMOL-NT cells assessed as induction of cell death up to 100 uM; format: toxicity, cell-based
In short: (§1)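 Mouse bipotential oval (liver progenitor) line BMOL-NT (passage <15) grown in Williams' E medium with 5% FBS, EGF, IGF-II and insulin. Plated at 1,500 cells/well; next day compound added as a 2x solution to give 1x final. Confluency imaged on Cellavista twice daily for 5 days or until 80% confluent. Growth curves plotted from log confluency; doubling time taken from the log-phase linear portion.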

[2] = species: Mus musculus; assay: Cytotoxicity against BMOL-NT cells assessed as cell growth inhibition at 10 uM; format: toxicity, cell-based
In short: (§2)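 BMOL-NT (low passage, p<15) or BMOL-T (p>30) mouse liver progenitor cells in Williams' E medium. Seeded at 1,500 (NT) or 1,000 (T) cells per well, allowed to attach, then compound added as 2x solution to 1x final. Cellavista imaging twice daily for 5 days or until 80% confluent. Log % well coverage plotted against time; doubling time taken from log-phase linear portion.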

[3] = Growth inhibition of BMOL-NT cells; format: cell-based; settings: mouse; in short: as §2
[4] = test system: BMOL-T; assay: Anticancer activity against BMOL-T cells assessed as cell growth inhibition at 10 uM; format: functional, cell-based; settings: Mus musculus; in short: as §2
[5] = Growth inhibition of BMOL-T cells; format: functional; settings: Mus musculus; in short: as §2
[6] = species: Mus musculus; assay: Cytotoxicity against BMOL-NT cells assessed as induction of cell death at 100 uM; format: toxicity, cell-based; in short: as §1
[7] = Anticancer activity against BMOL-T cells assessed as doubling time at 8 uM; format: functional, Mus musculus; in short: as §2
[8] = Growth inhibition of BMOL-T cells assessed as increase in doubling time at 8 uM after 2 days relative to control; format: functional, Mus musculus; design: scale not given: the % may be the effect or the level left; in short: as §2
[9] = target: T1, Nuclear factor NF-kappa-B p100 subunit (Mus musculus) (UniProt Q9WTK5); assay: Inhibition of NF-kappaB2 in BMOL-T cells assessed as reduction in p52 formation by western blot analysis relative to control; format: cell-based; settings: concentration not given here
T1 sequence (whole entry): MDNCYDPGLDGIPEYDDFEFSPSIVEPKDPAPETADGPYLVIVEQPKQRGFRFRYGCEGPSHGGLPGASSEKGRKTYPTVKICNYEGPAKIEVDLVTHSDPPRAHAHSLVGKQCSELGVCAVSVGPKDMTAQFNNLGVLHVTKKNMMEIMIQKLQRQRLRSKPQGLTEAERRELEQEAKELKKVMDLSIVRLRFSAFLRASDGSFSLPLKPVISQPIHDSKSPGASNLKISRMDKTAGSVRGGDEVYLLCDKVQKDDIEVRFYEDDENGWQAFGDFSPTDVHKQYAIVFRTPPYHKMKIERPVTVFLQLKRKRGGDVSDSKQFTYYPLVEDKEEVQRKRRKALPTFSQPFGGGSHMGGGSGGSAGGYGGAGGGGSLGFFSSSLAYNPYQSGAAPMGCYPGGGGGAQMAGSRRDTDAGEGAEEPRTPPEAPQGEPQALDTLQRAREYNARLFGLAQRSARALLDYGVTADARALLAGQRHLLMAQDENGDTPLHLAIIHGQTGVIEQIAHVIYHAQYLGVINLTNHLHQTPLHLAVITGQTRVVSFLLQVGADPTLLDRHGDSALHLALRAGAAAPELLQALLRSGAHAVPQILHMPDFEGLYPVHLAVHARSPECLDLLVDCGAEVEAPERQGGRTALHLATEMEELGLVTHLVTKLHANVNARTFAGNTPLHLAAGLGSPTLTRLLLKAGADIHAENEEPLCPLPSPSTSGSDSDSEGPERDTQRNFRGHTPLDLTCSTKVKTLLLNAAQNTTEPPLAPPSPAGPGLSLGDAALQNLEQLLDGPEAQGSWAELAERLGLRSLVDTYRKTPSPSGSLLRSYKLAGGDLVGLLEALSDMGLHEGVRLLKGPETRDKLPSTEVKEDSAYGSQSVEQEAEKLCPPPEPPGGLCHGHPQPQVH
In short: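 BMOL-T cells exposed to compound as in the growth assay, lysed in DISC buffer. Western blot with primary antibodies overnight and HRP secondaries 1 h, all diluted in 5% skim milk in TBS-T, chemiluminescent detection. Bands normalised to β-actin; p52/p100 ratio and phospho-p65 compared with control.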

[10] = Anticancer activity against BMOL-T cells assessed as doubling time at 0 to 6 uM; format: functional, Mus musculus; in short: as §2
[11] = Induction of apoptosis in BMOL-T cells assessed as increase in fragmented DNA at 10 uM measured after 3 days relative to control; format: functional, Mus musculus
In short: (§3)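 BMOL-NT or BMOL-T cells, compound at 10 μM for three days. Fixed in 4% paraformaldehyde/0.1% Triton X-100, DNA fragmentation labelling reaction 60 min at 37 °C, nuclear dye 5 min, Cellavista imaging. Cisplatin 8 μg/mL for 24 h as positive control. Apoptotic index is % cells with fragmented DNA per well, three cell lots.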

[12] = Anticancer activity against BMOL-T cells assessed as doubling time at 10 uM; format: functional, Mus musculus; in short: as §2
[13] = species: Mus musculus; assay: Cytotoxicity against BMOL-NT cells assessed as doubling time at 0 to 10 uM; format: toxicity, cell-based; in short: as §2
[14] = Induction of apoptosis in BMOL-NT cells assessed as increase in fragmented DNA at 10 uM measured after 3 days relative to control; format: cell-based; settings: mouse, 72 h; in short: as §3
[15] = Growth inhibition of BMOL-T cells assessed as increase in doubling time at 10 uM after 2 days relative to control; format: functional, Mus musculus; design: scale not given: the % may be the effect or the level left; in short: as §2
[16] = Antimitotic activity against BMOL-NT cells assessed as reduction in mitotic index at 10 uM measured after 3 days by phosphohistone H3 staining-based method; format: cell-based; design: scale not given: the % may be the effect or the level left; settings: mouse, 72 h
In short: (§4)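 BMOL-NT or BMOL-T cells, compound at 10 μM for three days. Fixed in 4% paraformaldehyde/0.1% Triton X-100, then phospho-histone H3 antibody 60 min at room temperature with nuclear counterstain, Cellavista imaging. Colcemid 1 μg/mL overnight as positive control. Mitotic index is % positive cells per well, mean of replicate wells, three cell lots.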

[17] = Antimitotic activity against BMOL-T cells assessed as mitotic index at 10 uM measured after 3 days by phosphohistone H3 staining-based method relative to control; format: functional, Mus musculus; in short: as §4
[18] = test system: BMOL-T; assay: Anticancer activity against BMOL-T cells assessed as cell growth inhibition at 100 uM; format: functional, cell-based; settings: Mus musculus; in short: as §2
[19] = Growth inhibition of BMOL-NT cells assessed as increase in doubling time at 10 uM after 2 days relative to control; format: cell-based; design: scale not given: the % may be the effect or the level left; settings: mouse, 48 h; in short: as §2
[20] = Growth inhibition of BMOL-T cells assessed as doubling time at 2 uM (reference value: 27 to 34 hrs); format: functional, Mus musculus; in short: as §2
[21] = Growth inhibition of BMOL-NT cells assessed as doubling time at 8 uM (reference value: 29 to 32.5 hrs); format: cell-based; settings: mouse; in short: as §2
[22] = Growth inhibition of BMOL-T cells assessed as doubling time at 8 uM (reference value: 27 to 34 hrs); format: functional, Mus musculus; in short: as §2
[23] = Growth inhibition of BMOL-NT cells assessed as population doubling time at 1 uM (reference value: 29 to 32.5 hrs); format: cell-based; settings: mouse; in short: as §2
[24] = Growth inhibition of BMOL-NT cells assessed as doubling time at 10 uM (reference value: 29 to 32.5 hrs); format: cell-based; settings: mouse; in short: as §2
[25] = Growth inhibition of BMOL-NT cells assessed as doubling time at 4 uM (reference value: 29 to 32.5 hrs); format: cell-based; settings: mouse; in short: as §2
[26] = Growth inhibition of BMOL-T cells assessed as doubling time at 10 uM (reference value: 27 to 34 hrs); format: functional, Mus musculus; in short: as §2
[27] = Growth inhibition of BMOL-NT cells assessed as increase in doubling time at 8 uM after 2 days relative to control; format: cell-based; design: scale not given: the % may be the effect or the level left; settings: mouse, 48 h; in short: as §2
[28] = test system: BMOL-NT cells (Mus musculus); assay: Growth inhibition of BMOL-NT cells at 10 uM after 2 days relative to control; settings: 48 h, read-out: GI
[29] = Growth inhibition of BMOL-T cells assessed as doubling time at 1 uM (reference value: 27 to 34 hrs); format: functional, Mus musculus; in short: as §2
[30] = Growth inhibition of BMOL-NT cells assessed as population doubling time at 2 uM (reference value: 29 to 32.5 hrs); format: cell-based; settings: mouse; in short: as §2
[31] = Growth inhibition of BMOL-T cells assessed as doubling time at 0.5 uM (reference value: 27 to 34 hrs); format: functional, Mus musculus; in short: as §2
[32] = Growth inhibition of BMOL-NT cells assessed as population doubling time at 0.5 uM (reference value: 29 to 32.5 hrs); format: cell-based; settings: mouse; in short: as §2

O=CC#Cc1ccc2c(c1)C(=O)N(C1CCC(=O)NC1=O)C2=O (stereo not drawn)
Activity [1]: Non-Toxic

CCCCCc1ccc(Nc2ccc3c(c2)C(=O)N(C2CCC(=O)NC2=O)C3=O)cc1 (stereo not drawn)
Activity [2]: Non-Toxic | GI50 [3]: 60 µM | growth inhibition (GI) [4]: Active | GI50 [5]: 60 µM

O=C1CCC(N2C(=O)c3ccccc3C2=O)C(=O)N1 (stereo not drawn) [THALIDOMIDE]
GI50 [3]: 100 µM | Activity [6]: Toxic

CC(C)c1ccc(Nc2cccc3c2C(=O)N(C2CCC(=O)NC2=O)C3=O)cc1 (stereo not drawn)
Activity [2]: Non-Toxic | Time [7]: 26 h | Activity [8]: 11% | inhibition [9]: 30% | GI50 [3]: 60 µM | Time [10]: 23 h | fold change (FC) [11]: 1.6 - 4 | Time [12]: 30 h | Time [13]: 31 h | fold change (FC) [14]: 1.5 | growth inhibition (GI) [4]: Active | Activity [15]: 26 - 27% | Activity [16]: Non-Toxic | GI50 [5]: 40 µM | Activity [17]: 34%

CC(C)(C)c1ccc(Nc2ccc3c(c2)C(=O)N(C2CCC(=O)NC2=O)C3=O)cc1 (stereo not drawn)
growth inhibition (GI) [18]: Active | GI50 [3]: 100 µM | GI50 [5]: 100 µM | Activity [6]: Toxic

O=CC#Cc1cccc2c1C(=O)N(C1CCC(=O)NC1=O)C2=O (racemic)
Activity [1]: Non-Toxic

CCCCCc1ccc(Nc2cccc3c2C(=O)N(C2CCC(=O)NC2=O)C3=O)cc1 (stereo not drawn)
growth inhibition (GI) [18]: Active | GI50 [3]: 100 µM | GI50 [5]: 100 µM | Activity [6]: Toxic

Nc1cccc2c1CN(C1CCC(=O)NC1=O)C2=O (stereo not drawn) [LENALIDOMIDE]
GI50 [3]: 100 µM | Activity [6]: Toxic

CNC(=O)c1cc(Oc2ccc(NC(=O)Nc3ccc(Cl)c(C(F)(F)F)c3)cc2)ccn1 [SORAFENIB]
Activity [8]: 36 - 144% | Activity [19]: 101 to 134% | Time [20]: 34.4 to 35 h | Time [21]: 58 to 74 h | Time [22]: 65 to 66 h | Time [23]: 32.5 to 34.7 h | Time [24]: 68 h | fold change (FC) [11]: 38 | Time [25]: 37.4 to 37.9 h | Time [26]: 79 h | Activity [27]: 100 to 128% | inhibition of growth at 10 µM [28]: 70% | fold change (FC) [14]: 2.5 to 18.1 | Activity [15]: 193 - 235% | Activity [16]: 66 to 87% | Time [29]: 33.2 to 34.2 h | Time [30]: 33.3 to 33.7 h | Time [31]: 28.05 to 35 h | Activity [17]: 62% | Time [32]: 31.9 to 32.5 h
